High-throughput results from PubChem.
The list is not random: actives were taken first. Their share in the collection is about 1.7%.
Rpn11 block – blocks the human proteasome subunit Rpn11; human 26S proteasome, Ub4-pepOG fluorescence polarization; 20S core pre-blocked with epoxomicin; 0.59% of 360,000 active; inhibition, % at 20 µM;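 active means inhibition at 20 µM, scaled to each plate's controls, above about 33%, limit read from the data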
TPT1 inhibitor – inhibitors of Candida albicans tRNA 2'-phosphotransferase TPT1; recombinant caTPT1, FP RNA substrate dephosphorylation; inhibition, % at 5 µM; 0.81% of 300,000 active;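 active means inhibition above the mean of all tested compounds plus 3 SD, set per screening campaign, cut at about 24% in these data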;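 further: plate controls were DMSO alone for no effect and ferristatin control at 100 nM for full effect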
IDE cell inh – cellular human IDE inhibition. P14735. HEK cells, FAbetaB cleavage, fluorescence polarization. inhibition, % at 5.59 µM. 0.41% of 320,000 active;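 active means percent inhibition above the average of all tested compounds plus 3 SD, set per screening campaign, cut at about 16% in these data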;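 further: IDE supplied by intact live HEK cells; FP after avidin binding of uncleaved biotin substrate so inhibition keeps polarization high; 0% = DMSO wells and 100% = 60 µM reference IDE inhibitor Ii1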
IDE cell activ – activators of human insulin-degrading enzyme in cells; P14735; HEK cells, FAbeta-B cleavage, fluorescence polarization; 0% vehicle, 100% cell-free pure enzyme wells; activation, % at 5.96 µM; 0.073% of 340,000 active; AID 493087;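 active means activation above the mean of all tested compounds plus 3 SD, set per screening campaign, cut at about 17% in these data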
HNF4A DNA FP – change in binding of human HNF4 alpha to DNA; 0.3% of 360,000 active; HNF4a-FITC DNA binding, fluorescence polarization, 1 h; activity change, % at 10 µM; in the data active means activity change above about 30%, passing the limit was not always enough
Target sequence (P41235 whole entry, looked up): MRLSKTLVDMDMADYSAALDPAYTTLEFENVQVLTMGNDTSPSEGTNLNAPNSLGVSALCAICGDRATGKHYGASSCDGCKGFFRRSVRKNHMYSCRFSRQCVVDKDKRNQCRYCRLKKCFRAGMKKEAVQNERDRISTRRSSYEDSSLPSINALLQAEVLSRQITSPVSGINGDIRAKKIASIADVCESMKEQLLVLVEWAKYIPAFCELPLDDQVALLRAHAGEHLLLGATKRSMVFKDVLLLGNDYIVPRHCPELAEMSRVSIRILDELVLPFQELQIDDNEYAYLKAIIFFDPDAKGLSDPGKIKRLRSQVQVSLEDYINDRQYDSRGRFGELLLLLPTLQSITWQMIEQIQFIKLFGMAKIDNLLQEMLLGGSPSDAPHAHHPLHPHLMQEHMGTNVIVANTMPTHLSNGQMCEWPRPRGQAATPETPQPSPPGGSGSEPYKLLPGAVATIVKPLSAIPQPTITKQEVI
CSN inh – blocks human CSN-mediated cullin deneddylation; Q92905; Purified CSN, SCF-Nedd8-OG deneddylation, fluorescence polarization; inhibition, % at 12.5 µM; 0.38% of 360,000 active; AID 651999;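 active means pattern-corrected inhibition above about 35%, with an unprinted fluorescence ratio check between 0.5 and 1.5, limit read from the data, passing the limit was not always enough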;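 further: 0% = enzyme with substrate and 100% = substrate without enzyme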
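Detection – fluorescence polarization · System – HEK293T-derived human Csn5 enzyme · Controls – substrate-only high control, full reaction low control · Timing – 90 min, room temperature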
* marks the source's active call; other numbers are inactive results.

For COc1cc(OC)c(N(C)S(=O)(=O)c2cccc(C(=O)Nc3nccs3)c2)cc1Cl the results were Rpn11 block 12.3, IDE cell inh 6.3, IDE cell activ 2.7, HNF4A DNA FP -1.0 and CSN inh 1.4.
Screening CCC1=NN2C(=N)/C(=C/c3ccc(OS(=O)(=O)c4ccccc4)cc3)C(=O)N=C2S1 returned Rpn11 block 27.9, TPT1 inhibitor 12.5, IDE cell inh 5.5, IDE cell activ 1.3, HNF4A DNA FP 33.1* and CSN inh 6.2.
O=c1c2c([N+](=O)[O-])cc([N+](=O)[O-])cc2sn1-c1ccc(Br)cc1 was read as Rpn11 block 13.4, TPT1 inhibitor -5.3, IDE cell inh 95.6*, IDE cell activ -52.7, HNF4A DNA FP -4.8 and CSN inh -6.2.
For Cc1cc(C=O)c2c(c1)C=CC1(Oc3ccccc3C(=O)N1C)O2 (stereo not given) the results were TPT1 inhibitor -11.1 and IDE cell inh 25.2*.
`CCN1CCN(C(=O)c2ccc3nc(-c4ccccc4)c(-c4ccccc4)nc3c2)CC1` gave Rpn11 block 2.3, TPT1 inhibitor 2.4, IDE cell inh -1.7, IDE cell activ 2.2, HNF4A DNA FP 3.1 and CSN inh -1.5.
Screening CCCCC12CN3CCN(CC(C3)/C1=N\NC(=O)Nc1ccccc1)C2 returned Rpn11 block -2.6, TPT1 inhibitor -0.3, IDE cell inh 7.7, IDE cell activ -0.4, HNF4A DNA FP 3.5 and CSN inh 41.9*.
`COc1ccc(/C=C2\SC(N)=NC2=O)cc1` gave Rpn11 block -6.7, IDE cell activ 6.6, HNF4A DNA FP 1.4 and CSN inh -1.9.
`Cc1ccc2nc(NC(=O)CSc3nc(=O)n(CCN(C)C)c4c3CCCC4)sc2c1` gave Rpn11 block -1.6, TPT1 inhibitor -3.4, IDE cell inh 7.4, IDE cell activ 0.7, HNF4A DNA FP 3.1 and CSN inh 0.1.
For CCCCCCCCCCOC(=O)Cn1c(COc2ccccc2)[n+](C)c2ccccc21 the results were Rpn11 block -4.3, TPT1 inhibitor -5.4, IDE cell inh 0.1, IDE cell activ 8.1, HNF4A DNA FP 7.3 and CSN inh 2.4.
Screening COc1ccc(Cn2c(SCc3ccc(C)cc3)nc3cc(OC)c(OC)cc3c2=N)cc1Cl returned Rpn11 block 5.7, TPT1 inhibitor 2.0, IDE cell inh 0.7, IDE cell activ 19.9*, HNF4A DNA FP -0.2 and CSN inh -2.8.
For O=C(N/N=C/c1ccc([N+](=O)[O-])cc1)c1cccc(N2CCCC2=O)c1 the results were Rpn11 block -7.7, TPT1 inhibitor -2.6, IDE cell inh 7.5, IDE cell activ 0.1, HNF4A DNA FP -2.4 and CSN inh 2.9.
Screening O=C(Nc1ccc(-c2ccc3nncn3n2)cc1)c1ccc(Br)o1 returned Rpn11 block 13.7, TPT1 inhibitor 4.1, IDE cell inh 4.0, IDE cell activ 8.4, HNF4A DNA FP -6.0 and CSN inh 64.5*.
`CCCC(=O)Nc1c(C(=O)OCC)[nH]c2ccccc12` gave Rpn11 block -0.7, TPT1 inhibitor -2.1, IDE cell inh 1.1, IDE cell activ 4.7, HNF4A DNA FP 0.9 and CSN inh 3.2.
COc1cc(/C=N/NC(=S)Nc2cccc(Cl)c2C)ccc1OCC(=O)N1CC(C)OC(C)C1 (stereo not given) was read as Rpn11 block 6.6, TPT1 inhibitor 2.6, IDE cell inh 0.0, IDE cell activ 8.6, HNF4A DNA FP -0.7 and CSN inh -2.4.
Screening Cn1c2c(c(=O)n3ncnc13)CCCC2 returned Rpn11 block -0.2, TPT1 inhibitor 0.1, IDE cell inh 16.9*, IDE cell activ 2.5, HNF4A DNA FP 0.8 and CSN inh 1.2.
Screening O=C(O)c1cc(O)ccc1O returned Rpn11 block 7.0, IDE cell activ 0.9, HNF4A DNA FP -6.0 and CSN inh -9.2.
`CCc1ccccc1NC(=O)CN1CCN(C(=O)CNC(=O)Cc2cccc3ccccc23)CC1` gave Rpn11 block -5.0, IDE cell inh 2.3, IDE cell activ 2.3, HNF4A DNA FP 34.0* and CSN inh 3.6.
Screening Cc1ccc(NC(=O)c2noc(C(C)C)c2[N+](=O)[O-])cc1 returned Rpn11 block -7.5, TPT1 inhibitor -2.2, IDE cell inh 4.1, IDE cell activ 1.4, HNF4A DNA FP -0.7 and CSN inh 0.0.
